Experimental data of several laboratories.
Compare with care: the assays were run in different laboratories.

| Compound | assay | system | setting | endpoint | value |
| --- | --- | --- | --- | --- | --- |
| COc1cc(N2CCC(N3CCN(C)CC3)CC2)ccc1Nc1ncc(Cl)c(Nc2ccccc2P(C)(C)=O)n1 |  |  |  | logP | 2.69 |
| Cc1cc2sc(N)nc2c2cccnc12 |  | female BALB/c mouse, plasma | intraperitoneal, 30 mg/kg, 24 h, single dose | concentration | 32.7 ng/mL |
| CN(C(=O)c1ccn2ncc(-c3ccc(C(N)=O)cc3)c2c1)c1ccc(C#N)cn1 |  | female C57BL/6 mouse, plasma | oral, 10 mg/kg, 4 h | concentration | 519 nM |
| CCN1CCN(C(=O)c2ccc(-n3nc(-c4cccnc4)c4c3-c3sc(NC(C)=O)nc3CC4)cc2)CC1 |  |  |  | logP | 3.16 |
| CNC(=O)c1ccc(-c2cnn3ccc(C(=O)N(C[C@H]4CCC(=O)O4)c4ccc(OC(F)(F)F)cc4)cc23)cc1 |  | female C57BL/6 mouse, plasma | oral, 10 mg/kg, 1 h | concentration | 31.4 nM |
| O=C1NC(=O)/C(=C/c2ccc3ncnc(N4CCCCC4)c3n2)S1 |  |  |  | logP | 2.33 |
| CCOC(=O)c1cc(Cl)cc(NC(=O)c2sc(Cl)cc2S(=O)(=O)N(C)c2ccc(OCC)c(OC)c2)c1 |  | male C57BL/6 mouse, brain | intraperitoneal, 10 mg/kg, 1 h | concentration | 6.45 ng/g |
| O=c1ccc2ccc(O)cc2o1 | metabolic stability | dog, liver microsomes |  | scaled CLint | 1720 mL/min/kg |
| CN(C)CC#Cc1ccc2[nH]c3c(c2c1)-c1nc(N)ncc1CCC3 |  | male CD-1 mouse, plasma | intraperitoneal, 30 mg/kg, 1 h, single dose | concentration | 697 ng/mL |
| O=C1NC(=O)/C(=C/c2ccc3ncnc(N4CCC(F)(F)CC4)c3n2)S1 |  |  |  | logP | 2.51 |
| CCN1CCN(Cc2ccc(NC(=O)c3ccc(C)c(NC(=O)c4cncc(-c5cccs5)c4)c3)cc2C(F)(F)F)CC1 |  | mouse, plasma | intraperitoneal, 20 mg/kg, single dose | half-life | 2.52 h |
| CCOC(=O)CN(C(=O)c1ccn2ncc(-c3ccc(C(=O)NC)cc3)c2c1)c1ccc(Cl)cc1 |  | female C57BL/6 mouse, plasma | oral, 10 mg/kg, 4 h | concentration | 150 nM |
| CCOc1ccc2ccc(=O)oc2c1 | metabolic stability | male beagle dog, hepatocytes | 1 µM | hepatocyte CLint | > 46.2 µL/min/10⁶ cells |
